Measurements as given in ChEMBL document CHEMBL1933044.
The source made the active and inactive calls. The calls are words filed in the database; no cut-off is given here.

What was measured:
[1] = Antagonist activity at NMDAR in rat cerebellar granule neurons assessed as inhibition of glutamate-induced calcium flux after 5 mins using FURA-2AM in presence of glycine; format: functional
How it was run: (§1)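 Primary cerebellar granule neuron cultures grown on poly-L-lysine-coated glass coverslips and used after 7-14 days in vitro. Intracellular calcium recorded in real time over 1200 s. Cells were stimulated with NMDA or glutamate (100 μM, with 10 μM glycine), then given increasing cumulative compound concentrations. Percent inhibition at each concentration was fitted by non-linear regression (variable slope). At least three experiments on three culture batches.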

[2] = Antagonist activity at NMDAR in rat cerebellar granule neurons assessed as inhibition of NMDA-induced calcium flux after 5 mins using FURA-2AM in presence of glycine; format: functional; how it was run: as §1
Trypanosoma brucei [3] = assay: Antitrypanosomal activity against bloodstream form of Trypanosoma brucei 427 after 48 hrs by hemocytometer analysis; format: functional, organism-based; settings: Trypanosoma brucei, 427, 48 h
Human alphaherpesvirus 1 = assay: Antiviral activity against HSV1 assessed as inhibition of viral replication; format: functional, organism-based
How it was run: (§2)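 Cell culture virus assays. Inhibition of virus replication and compound cytotoxicity were scored by microscopic examination and confirmed by a colorimetric MTS cell viability assay. Selectivity index is the ratio of cytotoxic to antiviral concentration.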

Human alphaherpesvirus 2 = assay: Antiviral activity against HSV2 assessed as inhibition of viral replication; format: functional, organism-based; how it was run: as §2
Vaccinia virus = assay: Antiviral activity against Vaccinia virus assessed as inhibition of viral replication; format: functional, organism-based; settings: Orthopoxvirus vaccinia; how it was run: as §2
Feline coronavirus = assay: Antiviral activity against Feline coronavirus assessed as inhibition of viral replication; format: functional, organism-based; how it was run: as §2
Human respirovirus 3 = assay: Antiviral activity against Parainfluenza-3 virus assessed as inhibition of viral replication; format: functional, organism-based; how it was run: as §2
[4] = tested on: Respiratory syncytial virus; assay: Antiviral activity against RSV assessed as inhibition of viral replication; format: functional, organism-based; how it was run: as §2
Sindbis virus = assay: Antiviral activity against Sindbis virus assessed as inhibition of viral replication; format: functional, organism-based; how it was run: as §2
Punta Toro virus = assay: Antiviral activity against Punta Toro virus assessed as inhibition of viral replication; format: functional, organism-based; how it was run: as §2
Coxsackievirus B4 = assay: Antiviral activity against Coxsackievirus B4 assessed as inhibition of viral replication; format: functional, organism-based; how it was run: as §2
Reovirus sp. = assay: Antiviral activity against Reovirus 1 assessed as inhibition of viral replication; format: functional, organism-based; how it was run: as §2
[5] = tested on: Vesicular stomatitis virus; assay: Antiviral activity against VSV in HeLa cells assessed as inhibition of viral replication; format: functional, organism-based; how it was run: as §2
[6] = tested on: Vesicular stomatitis virus; assay: Antiviral activity against VSV in human HEL cells assessed as viability by MTS based microscopy; format: functional, organism-based; how it was run: as §2
H3N2 subtype = assay: Antiinfluenza activity against Influenza A virus (A/Hong Kong/7/1987(H3N2)) assessed as inhibition of viral replication; format: functional, organism-based; how it was run: as §2
Influenza B virus = assay: Antiinfluenza activity against Influenza B virus (B/Hong Kong/05/1972) assessed as inhibition of viral replication; format: functional; how it was run: as §2
Influenza A virus = assay: Antiinfluenza activity against Influenza A virus (A/Puerto Rico/8/1934(H1N1)) assessed as inhibition of viral replication; format: functional, organism-based; how it was run: as §2
[7] = target: Matrix protein 2 (Influenza A virus) (UniProt P06821); assay: Inhibition of Influenza A virus (A/Puerto Rico/8/1934(H1N1)) M2 channel expressed in Xenopus oocytes at 100 uM by two-electrode voltage clamp assay; format: cell-based; settings: Oocyte
[8] = Selectivity index, ratio of cytotoxicity for HeLa cells to ratio of EC50 for Vesicular stomatitis virus; format: toxicity, cell-based; settings: human, read-out: Selectivity Index; how it was run: as §2
Trypanosoma brucei [9] = assay: Ratio of compound IC90 to rimantadine IC90 for bloodstream form of Trypanosoma brucei 427; format: functional

Matrix protein 2 (Influenza A virus), sequence (P06821 whole entry): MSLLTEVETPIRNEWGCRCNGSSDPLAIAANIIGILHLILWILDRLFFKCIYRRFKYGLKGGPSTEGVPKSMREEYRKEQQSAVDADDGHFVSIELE

SMILES | IC50 [1] [µM] | IC50 [2] [µM] | IC50 (Trypanosoma brucei [3]) [µM] | IC90 (Trypanosoma brucei [3]) [µM] | Activity (Human alphaherpesvirus 1) | Activity (Human alphaherpesvirus 2) | Activity (Vaccinia virus) | Activity (Feline coronavirus) | Activity (Human respirovirus 3) | Activity [4] | Activity (Sindbis virus) | Activity (Punta Toro virus) | Activity (Coxsackievirus B4) | Activity (Reovirus sp.) | inhibition [7] | also measured
CN(Cc1ccccc1)C12CC3CC(C)(CC(C1)c1ccccc13)C2 | > 500 | > 200 | 5.25 | 10.8 | inactive | inactive | inactive | inactive | inactive | inactive | inactive | inactive | inactive | inactive |  | 
CNC12CC3CC(C)(CC(C1)c1ccccc13)C2 | 455 | 19.4 | 4.46 | 6.66 | inactive | inactive | inactive | inactive | inactive | inactive | inactive | inactive | inactive | inactive |  | 
CC12CC3CC(N4CCCCC4)(CC(C1)c1ccccc13)C2 | > 500 | 101 |  |  | inactive | inactive | inactive | inactive | inactive | inactive | inactive | inactive | inactive | inactive |  | EC50 [5]: 54 µM; Activity [6]: inactive
CC12CC3CC(NCc4ccccc4)(CC(C1)c1ccccc13)C2 | > 500 | > 200 | 3 | 6.55 | inactive | inactive | inactive | inactive | inactive | inactive | inactive | inactive | inactive | inactive | inactive | Activity (H3N2 subtype): inactive; Activity (Influenza B virus): inactive; EC50 (Influenza A virus): 10 µM
C#CCN(CC#C)C12CC3CC(C)(CC(C1)c1ccccc13)C2 | > 500 | > 200 | 13.4 | 21.6 | inactive | inactive | inactive | inactive | inactive | inactive | inactive | inactive | inactive | inactive |  | EC50 [5]: 4 µM; selectivity ratio [8]: 25; Activity [6]: inactive
CC12CC3CC(C)(C1)CC(N)(C3)C2 [MEMANTINE] |  |  |  | 21.4 |  |  |  |  |  |  |  |  |  |  |  | 
CC(N)C12CC3CC(CC(C3)C1)C2 (centres undefined) [RIMANTADINE] |  |  |  | 14 |  |  |  |  |  |  |  |  |  |  |  | 
CN(C)C12CC3CC(C)(CC(C1)c1ccccc13)C2 | 87 | 11.8 | 1.99 | 3.14 | inactive | inactive | inactive | inactive | inactive | inactive | inactive | inactive | inactive | inactive | inactive | 
CC12CC3CC(N)(CC(C1)c1ccccc13)C2 | 22 | 13.6 | 4.8 | 9.6 | inactive | inactive | inactive | inactive | inactive | inactive | inactive | inactive | inactive | inactive | inactive | 
C#CCNC12CC3CC(C)(CC(C1)c1ccccc13)C2 | > 500 | 27.5 | 1.99 | 3.14 | inactive | inactive | inactive | inactive | inactive | inactive | inactive | inactive | inactive | inactive |  | Ratio (Trypanosoma brucei [9]): >4
